One may read the EC50 as the concentration giving half of the maximal effect. As a reminder, the Ki is a measure of affinity in units of concentration, obtained from inhibition or displacement. Read a low Ki as tighter binding. A word on the inhibition: it is the drop in the measured response relative to a control, in per cent. A high value points to a strong effect. A word on the Emax: it is the size of the effect at its maximum, as opposed to the concentration needed.

Consider three molecules from ChEMBL document CHEMBL3232854, “Agonists for the adenosine A1 receptor with tunable residence time. A Case for nonribose 4-amino-6-aryl-5-cyano-2-thiopyrimidines” (J Med Chem, 2014).

Molecules are shown by their SMILES.

Assay [1] addresses T1, Adenosine receptor A1 (Homo sapiens, UniProt P30542).
T1 sequence (P30542 whole entry): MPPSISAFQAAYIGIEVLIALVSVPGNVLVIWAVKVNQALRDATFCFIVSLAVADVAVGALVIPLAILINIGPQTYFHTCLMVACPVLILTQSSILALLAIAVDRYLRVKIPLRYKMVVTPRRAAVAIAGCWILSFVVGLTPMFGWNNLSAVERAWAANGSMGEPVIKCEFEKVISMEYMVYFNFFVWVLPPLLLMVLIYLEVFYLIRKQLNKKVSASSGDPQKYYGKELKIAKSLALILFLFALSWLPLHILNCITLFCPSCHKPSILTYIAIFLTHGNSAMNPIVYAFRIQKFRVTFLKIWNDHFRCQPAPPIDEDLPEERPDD
The experiment in a line: Agonist activity at human adenosine A1 receptor expressed in HEK293 cells assessed as […] in intracellular cAMP level after 30 mins by EIA. The assay is classed as functional, cell-based. On the technique in general: Cyclic AMP is a second messenger, typically raised through Gs and lowered through Gi signalling.

The target in assay [2] is T1, Adenosine receptor A1. The assay can be described thus: Displacement of [3H]DPCPX from human adenosine A1 receptor expressed in CHO cell membranes after 1 hr by beta scintillation counting analysis. The gist of the method:
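Membranes from CHO cells stably expressing human A1 receptor (5 μg protein) incubated with [3H]DPCPX in 25 mM Tris-HCl pH 7.4, 5 mM MgCl2, 0.1% CHAPS, 1 h at 25 °C; nonspecific binding with 100 μM CPA; GF/B filtration, three ice-cold washes, scintillation counting. Single 1 μM points from ≥2 experiments in duplicate; Ki by nonlinear regression (radioligand KD 1.6 nM), ≥3 experiments in duplicate.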

Assay [3] addresses Adenosine receptor A2a (Homo sapiens) (UniProt P29274). The assay can be described thus: Displacement of [3H]ZM241385 from human adenosine A2A receptor expressed in HEK293 cell membranes at 1 uM after 2 hrs by beta scintillation counting analysis relative to control. A digest of the protocol: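 HEK 293 membranes stably expressing human A2A receptor (25 μg protein) incubated with [3H]ZM241385 in 50 mM Tris-HCl pH 7.4, 2 h at 25 °C; compounds at 1 μM; nonspecific binding with 100 μM CPA; GF/B filtration, ice-cold washes, scintillation counting; ≥2 experiments in duplicate.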
(In general: In a radioligand displacement assay an active substance lowers the binding of a labelled ligand.)

The target of assay [4] is T2, Adenosine receptor A3 (Homo sapiens) (UniProt P0DMS8).
T2 sequence (whole entry): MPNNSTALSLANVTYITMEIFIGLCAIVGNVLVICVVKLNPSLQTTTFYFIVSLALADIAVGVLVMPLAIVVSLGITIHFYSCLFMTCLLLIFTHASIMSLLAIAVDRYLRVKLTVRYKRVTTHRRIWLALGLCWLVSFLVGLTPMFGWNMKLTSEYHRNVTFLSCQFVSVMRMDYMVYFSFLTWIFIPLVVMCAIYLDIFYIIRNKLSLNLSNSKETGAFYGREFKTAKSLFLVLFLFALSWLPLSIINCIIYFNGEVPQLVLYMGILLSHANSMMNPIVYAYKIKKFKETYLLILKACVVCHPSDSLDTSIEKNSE
The assay can be described thus: Displacement of [3H]PSB11 from human adenosine A3 receptor expressed in CHO cell membranes at 1 uM after 2 hrs by beta scintillation counting analysis relative to control. The gist of the method: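 CHO membranes stably expressing human A3 receptor (45 μg protein) incubated with [3H]PSB11 and 1 μM compound in 50 mM Tris-HCl pH 8.0, 10 mM MgCl2, 1 mM EDTA, 0.01% CHAPS, 2 h at 25 °C; nonspecific binding with 100 μM NECA; filtration, washes without CHAPS, scintillation counting; ≥2 experiments in duplicate.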

The target of assay [5] is T3, Adenosine receptor A1 (Homo sapiens) (UniProt P30542).
T3 sequence (whole entry): T1 sequence (P30542 whole entry)
The experiment in a line: Ratio for displacement of [3H]DPCPX from human adenosine A1 receptor expressed in CHO cell membranes at 10 times Ki after 15 mins by dual-point competition association assay to ratio for displacement of [3H]DPCPX from human adenosine A1 receptor expressed in CHO cell membranes 10 times Ki after 120 mins by dual-point competition association assay.

In assay [6] the target is T3, Adenosine receptor A1 (Homo sapiens). The assay can be described thus: Agonist activity human adenosine A1 receptor expressed in CHO cell membranes assessed as stimulation of [35S]GTPgammaS binding at 100 times Ki preincubated for 30 mins followed by radioligand addition measured after 90 mins by beta scintillation counting analysis relative to N6-cyclopentyladenosine. The assay is classed as functional. Background: GTPγS resists hydrolysis and so accumulates on activated G proteins.

A further assay addresses T4, Adenosine receptor A2b (Homo sapiens, UniProt P29275).
T4 sequence (P29275 whole entry): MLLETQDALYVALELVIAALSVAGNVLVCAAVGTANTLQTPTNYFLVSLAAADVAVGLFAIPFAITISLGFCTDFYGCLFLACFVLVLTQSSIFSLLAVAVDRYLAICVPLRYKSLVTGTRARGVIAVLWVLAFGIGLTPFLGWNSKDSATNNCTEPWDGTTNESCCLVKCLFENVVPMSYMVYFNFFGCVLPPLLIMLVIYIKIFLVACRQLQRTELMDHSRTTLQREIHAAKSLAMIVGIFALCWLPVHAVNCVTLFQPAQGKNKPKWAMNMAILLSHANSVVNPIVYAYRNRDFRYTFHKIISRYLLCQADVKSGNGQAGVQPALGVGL
The experiment in a line: Displacement of [3H]PSB603 from human adenosine A2B receptor expressed in CHO cell membranes after 2 hrs by beta scintillation counting analysis.

The target in assay [7] is T1, Adenosine receptor A1. The assay can be described thus: Agonist activity at adenosine A1 receptor (unknown origin) expressed in CHO cells assessed as […] in intracellular cAMP level by RIA. It counts as functional, cell-based.

Adenosine receptor A2a (Homo sapiens), sequence (P29274 whole entry): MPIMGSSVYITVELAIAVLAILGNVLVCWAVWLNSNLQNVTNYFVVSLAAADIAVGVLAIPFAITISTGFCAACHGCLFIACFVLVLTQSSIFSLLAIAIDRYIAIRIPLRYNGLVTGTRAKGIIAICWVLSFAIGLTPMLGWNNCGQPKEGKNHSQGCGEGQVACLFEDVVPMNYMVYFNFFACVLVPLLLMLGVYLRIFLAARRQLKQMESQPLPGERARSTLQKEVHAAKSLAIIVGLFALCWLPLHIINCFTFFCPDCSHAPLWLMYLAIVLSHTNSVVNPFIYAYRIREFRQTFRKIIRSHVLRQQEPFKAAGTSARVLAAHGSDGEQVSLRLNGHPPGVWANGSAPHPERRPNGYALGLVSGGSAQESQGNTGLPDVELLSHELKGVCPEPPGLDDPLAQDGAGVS

As for `CCN(CC)CCN1CCN(C(=O)CCc2cccc(CSc3nc(N)c(C#N)c(-c4ccc(NC(C)=O)cc4)n3)n2)CC1`, the half-maximal effective concentration (EC50) at Adenosine receptor A1 [1] was 1 nM.

Consider `N#Cc1c(N)nc(SCc2cscn2)nc1-c1ccc2c(c1)OCO2`, for which the Ki was found to be 9.7 nM at Adenosine receptor A1 [2] and 42 nM at Adenosine receptor A2b. Besides, the inhibition was 31% in assay [3] and 35% in assay [4]. For the same molecule, the Ratio in assay [5] was found to be 0.93. Also, the maximum response (Emax) in assay [6] was 27%.

`N#Cc1c(N)nc(SCc2csc(-c3ccc(Cl)cc3)n2)c(C#N)c1-c1ccc(OCCO)cc1` [CAPADENOSON]: the EC50 at Adenosine receptor A1 [7] is 0.1 nM. Besides, the Ratio in assay [5] was determined as 1.42.
